Assay results published in ChEMBL document CHEMBL1141609, “Combinatorial synthesis of anilinoanthraquinone derivatives and evaluation as non-nucleotide-derived P2Y2 receptor antagonists” (Bioorg Med Chem Lett, 2008).

How the values were obtained:
[1] = target: P2Y purinoceptor 2 (Homo sapiens, UniProt P41231); assay: Antagonist activity at human recombinant P2Y2 receptor in 1321N1 cells assessed as inhibition of UTP-induced calcium mobilization; format: functional, cell-based
How it was run: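 Human P2Y2 receptor recombinantly expressed in 1321N1 astrocytoma cells. Calcium mobilization evoked by 1 uM UTP (ca. 50-80% of maximal effect) was read with the fluorescent Ca2+ dye Fura-2 on a fluorescence plate reader. IC50 was taken from inhibition of the UTP response.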

[2] = target: P2Y purinoceptor 2 (Mus musculus, UniProt P35383); assay: Antagonist activity at mouse P2Y2 receptor in mouse NG108-15 cells assessed as inhibition of UTP-induced calcium mobilization; format: functional, cell-based
Chain of P2Y purinoceptor 2 (Mus musculus, UniProt P35383) (P35383 whole entry): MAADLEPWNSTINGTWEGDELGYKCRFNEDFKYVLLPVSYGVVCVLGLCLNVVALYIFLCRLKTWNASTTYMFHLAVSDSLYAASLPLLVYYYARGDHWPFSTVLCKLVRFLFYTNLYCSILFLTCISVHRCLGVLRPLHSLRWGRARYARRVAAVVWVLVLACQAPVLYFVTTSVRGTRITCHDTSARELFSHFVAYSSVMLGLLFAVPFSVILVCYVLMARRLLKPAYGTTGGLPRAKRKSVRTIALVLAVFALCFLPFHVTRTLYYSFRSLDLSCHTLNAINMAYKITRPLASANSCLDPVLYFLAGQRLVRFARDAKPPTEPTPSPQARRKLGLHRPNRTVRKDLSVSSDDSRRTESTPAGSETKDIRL
How it was run: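 Mouse P2Y2 receptor natively expressed in NG108-15 neuroblastoma x glioma hybrid cells. Calcium mobilization evoked by 3 uM UTP (ca. 50-80% of maximal effect) was read with the fluorescent Ca2+ dye Fura-2 on a fluorescence plate reader. IC50 was taken from inhibition of the UTP response.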

[3] = target: P2Y purinoceptor 6 (Rattus norvegicus, UniProt Q63371); assay: Antagonist activity at rat P2Y6 receptor; format: functional
Chain of P2Y purinoceptor 6 (Q63371 whole entry): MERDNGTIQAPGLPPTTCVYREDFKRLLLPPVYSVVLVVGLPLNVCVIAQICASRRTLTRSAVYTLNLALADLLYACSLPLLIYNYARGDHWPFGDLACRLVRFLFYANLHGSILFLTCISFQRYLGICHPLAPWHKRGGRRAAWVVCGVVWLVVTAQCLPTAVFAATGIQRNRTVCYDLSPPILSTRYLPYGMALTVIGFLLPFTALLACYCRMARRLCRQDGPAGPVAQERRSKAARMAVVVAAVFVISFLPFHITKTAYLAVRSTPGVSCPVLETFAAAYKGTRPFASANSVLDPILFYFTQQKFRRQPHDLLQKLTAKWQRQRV

[4] = target: T1, Ectonucleoside triphosphate diphosphohydrolase 1 (Rattus norvegicus, UniProt P97687); assay: Inhibition of rat NTPDase 1
T1 sequence (P97687 whole entry): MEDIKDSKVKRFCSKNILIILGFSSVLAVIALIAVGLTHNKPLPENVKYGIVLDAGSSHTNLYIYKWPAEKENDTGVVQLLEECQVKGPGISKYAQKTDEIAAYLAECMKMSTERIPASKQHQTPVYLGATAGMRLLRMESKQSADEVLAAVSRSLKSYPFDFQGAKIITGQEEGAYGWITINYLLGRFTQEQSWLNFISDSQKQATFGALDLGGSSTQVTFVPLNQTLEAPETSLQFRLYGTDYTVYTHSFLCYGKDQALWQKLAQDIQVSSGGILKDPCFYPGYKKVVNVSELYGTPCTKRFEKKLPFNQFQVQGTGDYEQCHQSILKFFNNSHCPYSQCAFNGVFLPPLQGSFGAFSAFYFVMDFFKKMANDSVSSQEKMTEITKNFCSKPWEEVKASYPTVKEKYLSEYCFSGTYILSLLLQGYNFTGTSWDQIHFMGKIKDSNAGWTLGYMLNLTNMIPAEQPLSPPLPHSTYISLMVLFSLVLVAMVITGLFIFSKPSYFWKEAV

[5] = target: T2, 5'-nucleotidase (Rattus norvegicus, UniProt P21588); assay: Inhibition of rat ecto-5'-nucleotidase
T2 sequence (P21588 whole entry): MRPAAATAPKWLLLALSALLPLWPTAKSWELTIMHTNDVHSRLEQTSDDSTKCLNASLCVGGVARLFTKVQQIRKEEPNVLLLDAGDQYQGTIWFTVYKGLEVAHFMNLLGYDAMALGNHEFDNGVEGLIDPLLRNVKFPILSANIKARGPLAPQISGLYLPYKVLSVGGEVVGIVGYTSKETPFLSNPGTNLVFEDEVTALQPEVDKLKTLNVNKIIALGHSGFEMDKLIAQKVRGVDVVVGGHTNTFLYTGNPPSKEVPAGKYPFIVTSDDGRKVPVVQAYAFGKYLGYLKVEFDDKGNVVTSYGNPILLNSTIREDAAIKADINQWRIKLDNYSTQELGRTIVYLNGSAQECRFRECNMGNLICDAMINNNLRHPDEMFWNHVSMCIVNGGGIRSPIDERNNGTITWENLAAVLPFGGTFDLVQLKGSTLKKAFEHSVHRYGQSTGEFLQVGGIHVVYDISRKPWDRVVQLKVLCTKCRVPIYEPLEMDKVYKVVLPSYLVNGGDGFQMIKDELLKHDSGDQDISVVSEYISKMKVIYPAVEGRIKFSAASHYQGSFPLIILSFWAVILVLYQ

[6] = target: P2Y purinoceptor 4 (Homo sapiens, UniProt P51582); assay: Antagonist activity at human P2Y4 receptor; format: functional
Chain of P2Y purinoceptor 4 (P51582 whole entry): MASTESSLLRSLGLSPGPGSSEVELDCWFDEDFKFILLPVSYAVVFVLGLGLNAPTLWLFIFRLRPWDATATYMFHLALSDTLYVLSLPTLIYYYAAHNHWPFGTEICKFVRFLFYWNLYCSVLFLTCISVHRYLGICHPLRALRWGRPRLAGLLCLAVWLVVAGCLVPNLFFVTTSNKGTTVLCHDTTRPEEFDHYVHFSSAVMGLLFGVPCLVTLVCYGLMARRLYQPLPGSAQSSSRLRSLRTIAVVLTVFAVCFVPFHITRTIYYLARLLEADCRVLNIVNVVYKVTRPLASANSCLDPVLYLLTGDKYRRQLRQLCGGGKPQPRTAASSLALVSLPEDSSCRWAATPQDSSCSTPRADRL

Chain of P2Y purinoceptor 2 (Homo sapiens, UniProt P41231) (P41231 whole entry): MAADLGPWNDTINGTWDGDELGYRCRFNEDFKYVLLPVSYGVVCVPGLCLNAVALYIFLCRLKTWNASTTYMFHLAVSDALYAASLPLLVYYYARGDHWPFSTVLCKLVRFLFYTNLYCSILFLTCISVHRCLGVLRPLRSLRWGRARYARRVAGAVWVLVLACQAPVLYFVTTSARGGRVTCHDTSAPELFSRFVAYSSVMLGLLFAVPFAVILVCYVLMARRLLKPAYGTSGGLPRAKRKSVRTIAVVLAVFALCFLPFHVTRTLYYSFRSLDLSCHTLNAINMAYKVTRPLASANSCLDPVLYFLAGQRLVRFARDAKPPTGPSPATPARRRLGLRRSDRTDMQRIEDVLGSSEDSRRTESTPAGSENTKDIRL

IC50 [1]	IC50 [2]	Compound	further results
5.43 µM	9 µM	Cc1ccc(Nc2cc(S(=O)(=O)O)c(N)c3c2C(=O)c2ccccc2C3=O)c(C)c1	
30.3 µM	17 µM	Cc1ccc(C)c(Nc2cc(S(=O)(=O)O)c(N)c3c2C(=O)c2ccccc2C3=O)c1	
16.2 µM	10 µM	Cc1ccccc1Nc1cc(S(=O)(=O)O)c(N)c2c1C(=O)c1ccccc1C2=O	
9.82 µM	9 µM	COc1ccccc1Nc1cc(S(=O)(=O)O)c(N)c2c1C(=O)c1ccccc1C2=O	IC50 [3]: > 100 µM; Ki [4]: > 100 µM; Ki [5]: > 100 µM; IC50 [6]: 50 µM
> 30 µM	> 100 µM	Nc1c(S(=O)(=O)O)cc(Nc2cccc(Cl)c2)c2c1C(=O)c1ccccc1C2=O	
5.31 µM		Nc1c(S(=O)(=O)O)cc(Nc2ccc(Cl)cc2)c2c1C(=O)c1ccccc1C2=O	
5.81 µM	12 µM	CC(=O)Nc1ccc(Nc2cc(S(=O)(=O)O)c(N)c3c2C(=O)c2ccccc2C3=O)cc1	
	> 100 µM	CC(=O)c1ccc(Nc2cc(S(=O)(=O)O)c(N)c3c2C(=O)c2ccccc2C3=O)cc1	
11.5 µM	9 µM	CCOc1ccc(Nc2cc(S(=O)(=O)O)c(N)c3c2C(=O)c2ccccc2C3=O)cc1	
11.5 µM	17 µM	COc1ccc(Nc2cc(S(=O)(=O)O)c(N)c3c2C(=O)c2ccccc2C3=O)cc1	
3.93 µM		Nc1c(S(=O)(=O)O)cc(Nc2ccc(Nc3ccccc3)cc2)c2c1C(=O)c1ccccc1C2=O	
9.26 µM	24 µM	CCc1ccccc1Nc1cc(S(=O)(=O)O)c(N)c2c1C(=O)c1ccccc1C2=O	
7.95 µM	14 µM	Cc1cccc(Nc2cc(S(=O)(=O)O)c(N)c3c2C(=O)c2ccccc2C3=O)c1C	
15 µM	17 µM	CCOc1ccccc1Nc1cc(S(=O)(=O)O)c(N)c2c1C(=O)c1ccccc1C2=O	
24.9 µM	27 µM	Cc1ccc(Nc2cc(S(=O)(=O)O)c(N)c3c2C(=O)c2ccccc2C3=O)cc1	
	> 100 µM	Nc1c(S(=O)(=O)O)cc(Nc2cccc([N+](=O)[O-])c2)c2c1C(=O)c1ccccc1C2=O	
3.04 µM	22 µM	Cc1cccc(Nc2cc(S(=O)(=O)O)c(N)c3c2C(=O)c2ccccc2C3=O)c1	
	> 100 µM	Nc1c(S(=O)(=O)O)cc(Br)c2c1C(=O)c1ccccc1C2=O [BROMAMINIC ACID]	

Compound	IC50 [1]	IC50 [2]	further results
Nc1c(S(=O)(=O)O)cc(Nc2ccc(Nc3nc(Cl)nc(Nc4cccc(S(=O)(=O)O)c4)n3)c(S(=O)(=O)O)c2)c2c1C(=O)c1ccccc1C2=O [RB 2]	1.85 µM	5 µM	
